Published values of several laboratories.
Protocols differ between the studies behind these lines.
Target: Interleukin-1 receptor-associated kinase 3 (IRAK3, Homo sapiens, UniProt Q9Y616)
Residues used in one study (Q9Y616 1-596): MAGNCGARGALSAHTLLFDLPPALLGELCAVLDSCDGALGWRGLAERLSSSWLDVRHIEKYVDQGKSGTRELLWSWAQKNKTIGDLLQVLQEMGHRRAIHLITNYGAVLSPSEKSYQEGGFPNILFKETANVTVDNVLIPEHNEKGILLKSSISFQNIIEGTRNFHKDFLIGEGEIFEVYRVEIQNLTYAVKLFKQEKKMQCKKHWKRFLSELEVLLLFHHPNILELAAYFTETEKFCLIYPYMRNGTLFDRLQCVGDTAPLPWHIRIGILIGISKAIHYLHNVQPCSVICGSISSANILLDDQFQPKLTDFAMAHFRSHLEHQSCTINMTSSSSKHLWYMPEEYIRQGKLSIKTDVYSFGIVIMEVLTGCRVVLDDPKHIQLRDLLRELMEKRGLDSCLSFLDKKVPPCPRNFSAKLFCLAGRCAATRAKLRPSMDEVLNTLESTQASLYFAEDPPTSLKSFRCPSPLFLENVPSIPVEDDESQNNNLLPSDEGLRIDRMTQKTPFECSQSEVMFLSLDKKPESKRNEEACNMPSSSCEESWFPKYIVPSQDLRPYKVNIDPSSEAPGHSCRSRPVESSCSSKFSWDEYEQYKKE

With `CCN1CCN(Cc2ccc(C(=O)Nc3ccc(C)c(Oc4ccc5c(c4)CC(=O)N5)c3)cc2C(F)(F)F)CC1` the remaining binding was 100% (binding, competition with immobilised ligand; 1 µM).
`C[C@H](NC(=O)c1cnc2n1[C@](C)(Cc1ccc(C#N)cc1)C(=O)N2c1cc(Cl)c(F)c(Cl)c1)C(=O)NC1(c2ccccn2)CC1` has a remaining binding of 100% (cell-free assay, competition with immobilised ligand; 1 µM).
With `O=C(c1ccc(Nc2ncc(Cl)c(-c3ccc(Cl)s3)n2)cc1)N1CCC(N2CCCC2)CC1` the remaining binding was 1.6% (binding, competition with immobilised ligand; 1 µM).
The remaining binding of `COc1ccnn2ncc(-c3ccnc(N(C)C)n3)c12` is reported as 91% (binding; 1 µM).
`CN(c1ccnc(CNc2nc(Nc3ccc4c(c3)CC(=O)N4)ncc2C(F)(F)F)n1)S(C)(=O)=O` has a remaining binding of 11% (cell-free assay, competition with immobilised ligand; 1 µM).
With `CN(CCCC(F)(F)F)c1nccc(-c2cnn3ncccc23)n1` the remaining binding was 94% (binding; 1 µM).
`CCOCCn1cc(C(=O)Nc2ccc(-n3nc(-c4cccnc4)cc3C(F)(F)F)cn2)ccc1=O` gave a remaining binding of 100% (cell-free assay, competition with immobilised ligand; 1 µM).
`O=C(c1ccc(Nc2ncc(Cl)c(-c3cc4ccccc4s3)n2)cc1)N1CCC(N2CCCC2)CC1` has a remaining binding of 6% (binding, competition with immobilised ligand; 1 µM).
`COc1cnc(Nc2cccc(S(N)(=O)=O)c2)nc1N1CCN(c2ccccc2)C(=O)C1` has a remaining binding of 100% (binding, competition with immobilised ligand; 1 µM).
For `C=CC(=O)N1CCC(C(=O)NCC(=O)N2CCN(c3nc(-c4cnc(N)nc4C(F)F)nc(N4CCOCC4)n3)CC2)CC1`, the remaining binding was 89% (binding, competition with immobilised ligand; 1 µM).
The remaining binding of `c1cnn2ncc(-c3ccnc(N4CCC45COC5)n3)c2c1` is reported as 36% (binding; 1 µM).
The remaining binding of `O=C(NCCCN1CCOCC1)c1ccc(Nc2ncc(Cl)c(-c3ccc(Cl)s3)n2)cc1` is reported as 13% (binding, competition with immobilised ligand; 1 µM).
`Nc1cnc(N2CCc3cc(S(=O)(=O)Nc4c(F)cc(Cl)cc4F)cc(N4CCCC4=O)c32)nc1` has a remaining binding of 89% (cell-free assay, competition with immobilised ligand; 1 µM).
The remaining binding of `COc1cnc(Nc2cccc(S(N)(=O)=O)c2)nc1N1CCN(c2ccccc2)CC1` is reported as 100% (binding, competition with immobilised ligand; 1 µM).
`CCCCN(CCCC)C(=O)CN1C[C@H](c2cc(OC)c3c(c2)OCO3)[C@@H](C(=O)O)[C@@H]1CC(C)(C)CCC` has a remaining binding of 100% (cell-free assay, competition with immobilised ligand; 1 µM).
For `C[C@@H]1CCN(c2nccc(-c3cnn4ncccc34)n2)C1`, the remaining binding was 52% (binding; 1 µM).
`O=C(Nc1c[nH]nc1C(=O)NC1CCNCC1)c1cc(F)cc(F)c1` gave a remaining binding of 100% (binding, competition with immobilised ligand; 1 µM).
`Nc1ncc2c(n1)-c1c([nH]c3ccc(C#CC4CC4)cc13)CCCC2` has a remaining binding of 71% (binding, competition with immobilised ligand; 1 µM).
`Cn1nc(C(F)(F)F)cc1-c1cnc(N2CCc3cc(S(=O)(=O)Nc4c(F)cc(Cl)cc4F)cc(N4CCCC4=O)c32)nc1` has a remaining binding of 100% (cell-free assay, competition with immobilised ligand; 1 µM).
The remaining binding of `Cc1cnn2ncc(-c3ccnc(N(C)C)n3)c2c1` is reported as 70% (binding; 1 µM).
The remaining binding of `C[C@@H](c1ccc(-n2cnc3c(N)ncnc32)cc1)N1CCc2nn(C)c(Cc3ccccc3)c2C1=O` is reported as 79% (binding, competition with immobilised ligand; 0.1 µM).
